The results in this text go back to ChEMBL document CHEMBL3608246, “Novel benzidine and diaminofluorene prolinamide derivatives as potent hepatitis C virus NS5A inhibitors” (Eur J Med Chem, 2015).

Structures are written as SMILES. Active and inactive are the calls of the source.

Data set [1] concerns Hepatitis C virus. Briefly: Antiviral activity against HCV genotype 1b NK/R2AN infected in human Huh7.5.1 cells expressing NS5A Y93H mutant assessed as reduction in virus replication at 100 pM to 1 uM by luciferase reporter gene assay. It counts as functional, organism-based. Conditions: Hepacivirus hominis, subtype 1b NK/R2AN, Huh-7. In outline:
(§1)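 Daclatasvir-resistant NS5A mutant RNAs were transcribed in vitro and electroporated into Huh7.5.1 cells grown in 12-well plates. At 4 h post-transfection, medium was replaced with DMEM containing serially diluted compounds. Cells were harvested 3 days later and Renilla luciferase activity was measured and normalized to mock-treated cells.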
(In general: A reporter such as luciferase makes a cellular process visible.)

In data set [2] the test system is Hepatitis C virus. The experiment in a line: Antiviral activity against HCV genotype 1b NK/R2AN infected in human Huh7.5.1 cells expressing NS5A L31V mutant assessed as reduction in virus replication at 100 pM to 1 uM by luciferase reporter gene assay. The data set is classed as functional, organism-based. Conditions: Hepacivirus hominis, subtype 1b NK/R2AN, Huh-7. In outline:
as §1

For data set [3], the system named is Salmonella typhimurium. Briefly: Genotoxicity in Salmonella typhimurium TA98 assessed as induction of revertant colonies at 1 ug/plate in absence of S9 mix by Ames test relative untreated control. It counts as toxicity, organism-based. Conditions: salmonella enterica subsp. enterica serovar typhimurium. A general note: In the Ames test, an excess of revertant colonies over the control signals mutagenicity.

The test system of data set [4] is Hepatitis C virus. The experiment in a line: Antiviral activity against HCV genotype 1b NK/R2AN infected in human Huh7.5.1 cells assessed as reduction in virus replication in presence of 123 nM NS5B polymerase inhibitor sofosbuvir by luciferase reporter gene assay. The data set is classed as functional, organism-based. Conditions: Hepacivirus hominis; subtype 1b NK/R2AN; Huh-7.

In data set [5] the target is Cytochrome P450 3A4 (Homo sapiens, UniProt P08684). Briefly: Inhibition of human CYP3A4 by luminometry. The data set is classed as ADME. In outline:
(§2)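 Human CYP1A2, 2C9, 2C19, 2D6 and 3A4 inhibition by P450-Glo luminescent assay per kit protocol; compounds at 100, 50, 10, 5, 1, 0.1 and 0.01 µM; luminometer read-out.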

Data set [6] concerns the target Cytochrome P450 2D6 (Homo sapiens, UniProt P10635). Briefly: Inhibition of human CYP2D6 by luminometry. It counts as ADME. In outline: as §2
The target of data set [7] is Cytochrome P450 2C19 (Homo sapiens, UniProt P33261). Briefly: Inhibition of human CYP2C19 by luminometry. It counts as ADME. The method in brief:
as §2

A short description of data set [8]: Cytotoxicity against human Huh7.5.1 cells. It counts as cell-based, Huh-7.
The nature of data set [9]: Cytotoxicity against mouse NIH/3T3 cells by WST dye based CCK8 assay. The data set is classed as cell-based. Conditions: NIH3T3. In outline:
(§3)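 CCK-8 survival assay: WST-8 tetrazolium reduced by cellular dehydrogenases to orange formazan, giving living-cell count; compounds tested up to 100 µM maximum.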
(In general: Tetrazolium assays rely on reduction of a dye to a coloured formazan, in cell work by metabolically active cells.)

The nature of data set [10]: Oral bioavailability in Sprague-Dawley rat at 10 mg/kg by LC/MS/MS method. The data set is classed as ADME, organism-based. Conditions: in vivo. The method in brief: (§4)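 Sprague-Dawley rats, 2 male and 1 female per compound per route, parallel design. Vehicle 5% DMSO, 10% solutol, 85% HPBCD; IV 5 mg/kg bolus via tail vein, oral 10 mg/kg. Blood into K2-EDTA tubes at several time points, centrifuged, plasma analysed by LC/MS/MS; non-compartmental analysis.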

For data set [11], the system named is Hepatitis C virus. Briefly: Antiviral activity against HCV genotype 1b NK/R2AN infected in human Huh7.5.1 cells assessed as reduction in virus replication by luciferase reporter gene assay. It counts as functional, organism-based, Hepacivirus hominis, subtype 1b NK/R2AN, Huh-7. Conditions: Hepatitis C virus, subtype 1b NK/R2AN, Huh-7.
The subject of data set [12] is Salmonella typhimurium. The experiment in a line: Genotoxicity in Salmonella typhimurium TA100 assessed as induction of revertant colonies at 200 ug/plate in presence of S9 mix by Ames test relative untreated control. The data set is classed as toxicity, organism-based. Conditions: salmonella enterica subsp. enterica serovar typhimurium. The method in brief:
(§5)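 Ames test, Maron's method, histidine-requiring S. typhimurium TA98 and TA100, with and without S-9 mix; 200 µg/plate, vehicle and positive controls. Revertant colonies counted in triplicate (mean ± SD, n = 3); factor = treated/vehicle-control colonies; positive if ≥2-fold over vehicle.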

Data set [13] has as its target T1, Cytochrome P450 1A2 (Homo sapiens, UniProt P05177).
T1 sequence (P05177 whole entry): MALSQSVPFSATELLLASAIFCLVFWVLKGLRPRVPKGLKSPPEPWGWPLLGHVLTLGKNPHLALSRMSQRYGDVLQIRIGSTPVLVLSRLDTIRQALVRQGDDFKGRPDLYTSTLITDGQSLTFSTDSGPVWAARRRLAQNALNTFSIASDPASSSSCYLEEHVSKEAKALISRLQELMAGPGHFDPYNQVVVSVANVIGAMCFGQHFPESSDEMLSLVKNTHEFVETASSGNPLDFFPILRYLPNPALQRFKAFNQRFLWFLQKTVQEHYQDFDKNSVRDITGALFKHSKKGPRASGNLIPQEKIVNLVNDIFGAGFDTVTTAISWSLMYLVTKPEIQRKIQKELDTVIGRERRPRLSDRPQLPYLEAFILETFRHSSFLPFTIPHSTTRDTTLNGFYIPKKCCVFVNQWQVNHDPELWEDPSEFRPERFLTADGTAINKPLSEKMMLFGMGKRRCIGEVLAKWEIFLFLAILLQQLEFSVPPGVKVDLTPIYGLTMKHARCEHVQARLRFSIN
The experiment in a line: Inhibition of human CYP1A2 by luminometry. The data set is classed as ADME. In outline:
as §2

Data set [14] has as its system HFL1. The experiment in a line: Cytotoxicity against human HFL1 cells by WST dye based CCK8 assay. The data set is classed as cell-based. The method in brief: as §3
Data set [15] concerns Salmonella typhimurium. Briefly: Genotoxicity in Salmonella typhimurium TA98 assessed as induction of revertant colonies at 200 ug/plate in presence of S9 mix by Ames test relative untreated control. It counts as toxicity, organism-based. Conditions: salmonella enterica subsp. enterica serovar typhimurium. The method in brief:
as §5

Data set [16] deals with Hepatitis C virus. The experiment in a line: Antiviral activity against HCV genotype 2a JFH5a infected in human Huh7.5.1 cells transfected with JFH5a-Rluc-ad34 assessed as reduction in virus proliferation by luciferase reporter gene assay. It counts as functional, cell-based, Hepacivirus hominis, Huh-7. Conditions: Hepatitis C virus, genotype 2a JFH5a, Huh-7.
In data set [17] the test system is L929. Briefly: Cytotoxicity against mouse L929 cells by WST dye based CCK8 assay. The data set is classed as cell-based. The method in brief:
as §3

Data set [18] deals with Salmonella typhimurium. The experiment in a line: Genotoxicity in Salmonella typhimurium TA98 assessed as induction of revertant colonies at 200 ug/plate in absence of S9 mix by Ames test relative untreated control. The data set is classed as toxicity, organism-based. Conditions: salmonella enterica subsp. enterica serovar typhimurium. The method in brief: as §5
Data set [19] is described as follows: Half life in Sprague-Dawley rat at 5 mg/kg, iv by LC/MS/MS method. The data set is classed as ADME, organism-based. Conditions: in vivo. The method in brief:
as §4

Data set [20] is described as follows: Half life in Sprague-Dawley rat at 10 mg/kg, po by LC/MS/MS method. It counts as ADME, organism-based. Conditions: in vivo. In outline: as §4
In data set [21] the target is hERG (KCNH2) (Homo sapiens, UniProt Q12809). The experiment in a line: Inhibition of human ERG at 10 uM by fluorescence polarization assay based ligand binding assay.
Chain of hERG (KCNH2) (Q12809 whole entry): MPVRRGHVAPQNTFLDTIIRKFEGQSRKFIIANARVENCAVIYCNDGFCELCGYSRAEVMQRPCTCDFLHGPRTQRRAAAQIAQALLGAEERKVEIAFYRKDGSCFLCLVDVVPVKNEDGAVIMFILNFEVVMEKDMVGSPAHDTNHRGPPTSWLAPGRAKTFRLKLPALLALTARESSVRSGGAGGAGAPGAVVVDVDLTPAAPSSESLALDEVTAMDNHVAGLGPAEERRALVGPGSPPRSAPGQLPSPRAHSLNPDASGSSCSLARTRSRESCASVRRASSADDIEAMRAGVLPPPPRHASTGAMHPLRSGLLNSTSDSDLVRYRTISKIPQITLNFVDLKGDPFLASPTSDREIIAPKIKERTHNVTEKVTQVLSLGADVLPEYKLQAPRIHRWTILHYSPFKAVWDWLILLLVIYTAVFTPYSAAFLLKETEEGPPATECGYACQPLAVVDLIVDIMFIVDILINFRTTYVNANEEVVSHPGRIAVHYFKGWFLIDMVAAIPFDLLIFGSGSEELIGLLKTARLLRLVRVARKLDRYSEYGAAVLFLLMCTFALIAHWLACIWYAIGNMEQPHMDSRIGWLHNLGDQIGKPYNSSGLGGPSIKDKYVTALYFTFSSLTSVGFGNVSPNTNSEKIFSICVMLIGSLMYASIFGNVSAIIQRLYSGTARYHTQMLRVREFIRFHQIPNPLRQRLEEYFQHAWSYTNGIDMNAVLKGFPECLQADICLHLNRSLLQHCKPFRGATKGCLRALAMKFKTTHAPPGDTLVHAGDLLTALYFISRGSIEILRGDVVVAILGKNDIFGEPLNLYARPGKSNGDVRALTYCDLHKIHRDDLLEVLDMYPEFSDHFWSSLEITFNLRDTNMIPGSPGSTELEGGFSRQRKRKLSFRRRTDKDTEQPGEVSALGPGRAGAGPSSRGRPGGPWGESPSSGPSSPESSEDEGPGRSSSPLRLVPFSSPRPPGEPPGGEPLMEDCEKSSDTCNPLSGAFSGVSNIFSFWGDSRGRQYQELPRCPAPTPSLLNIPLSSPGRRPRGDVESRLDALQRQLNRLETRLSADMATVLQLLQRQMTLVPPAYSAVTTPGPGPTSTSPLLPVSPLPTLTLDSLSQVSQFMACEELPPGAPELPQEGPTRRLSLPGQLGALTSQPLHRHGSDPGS
Data set [22] concerns the target Cytochrome P450 2C9 (Homo sapiens, UniProt P11712). Briefly: Inhibition of human CYP2C9 by luminometry. The data set is classed as ADME. In outline:
as §2

Data set [23] can be described thus: Cytotoxicity against CHOK1 cells by WST dye based CCK8 assay. The data set is classed as cell-based. Conditions: Cricetulus griseus, CHO-K1. In outline:
as §3

Data set [24] has as its system Salmonella typhimurium. Briefly: Genotoxicity in Salmonella typhimurium TA100 assessed as induction of revertant colonies at 200 ug/plate in absence of S9 mix by Ames test relative untreated control. It counts as toxicity, organism-based. Conditions: salmonella enterica subsp. enterica serovar typhimurium. In outline: as §5
For data set [25], the system named is Vero. The experiment in a line: Cytotoxicity against African green monkey Vero cells by WST dye based CCK8 assay. The data set is classed as cell-based. Conditions: Chlorocebus sabaeus. In outline:
as §3

The nature of data set [26]: Stability in human liver microsomes assessed as compound remaining at 1 uM after 0.5 hrs by LC-MS/MS method. It counts as ADME. Conditions: read-out: Stability. In outline:
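Pooled human liver microsomal fraction with β-NADPH, compound at 1 µM, incubated over 30 min; remaining compound in supernatant quantified by LC-MS/MS.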

Chain of Cytochrome P450 2C19 (P33261 whole entry): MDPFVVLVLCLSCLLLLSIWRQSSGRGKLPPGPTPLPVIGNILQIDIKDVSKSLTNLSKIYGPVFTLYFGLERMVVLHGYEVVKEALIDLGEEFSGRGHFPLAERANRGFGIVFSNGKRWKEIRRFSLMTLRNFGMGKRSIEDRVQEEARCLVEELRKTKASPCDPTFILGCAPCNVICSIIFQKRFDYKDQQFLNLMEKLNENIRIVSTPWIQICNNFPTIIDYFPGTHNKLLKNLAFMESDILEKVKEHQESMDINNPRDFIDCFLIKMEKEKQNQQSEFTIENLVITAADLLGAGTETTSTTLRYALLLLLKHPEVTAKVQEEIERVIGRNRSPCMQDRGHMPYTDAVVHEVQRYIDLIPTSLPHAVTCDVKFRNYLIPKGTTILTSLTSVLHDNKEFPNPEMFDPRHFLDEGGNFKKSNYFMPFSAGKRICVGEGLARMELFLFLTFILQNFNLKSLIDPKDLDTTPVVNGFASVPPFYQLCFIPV
Chain of Cytochrome P450 3A4 (P08684 whole entry): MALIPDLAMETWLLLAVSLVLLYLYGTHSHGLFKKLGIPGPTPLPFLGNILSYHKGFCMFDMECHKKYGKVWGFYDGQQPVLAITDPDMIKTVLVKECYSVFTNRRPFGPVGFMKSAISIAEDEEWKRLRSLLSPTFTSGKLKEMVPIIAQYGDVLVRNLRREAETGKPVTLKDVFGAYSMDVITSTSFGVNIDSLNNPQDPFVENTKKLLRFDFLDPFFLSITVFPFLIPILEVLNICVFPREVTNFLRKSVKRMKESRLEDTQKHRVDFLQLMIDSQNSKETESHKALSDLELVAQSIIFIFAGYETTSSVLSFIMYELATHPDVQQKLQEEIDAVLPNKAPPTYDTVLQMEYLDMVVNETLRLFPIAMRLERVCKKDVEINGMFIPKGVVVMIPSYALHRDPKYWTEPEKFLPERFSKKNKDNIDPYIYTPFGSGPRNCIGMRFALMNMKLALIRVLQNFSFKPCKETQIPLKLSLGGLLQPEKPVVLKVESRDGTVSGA
Chain of Cytochrome P450 2C9 (P11712 whole entry): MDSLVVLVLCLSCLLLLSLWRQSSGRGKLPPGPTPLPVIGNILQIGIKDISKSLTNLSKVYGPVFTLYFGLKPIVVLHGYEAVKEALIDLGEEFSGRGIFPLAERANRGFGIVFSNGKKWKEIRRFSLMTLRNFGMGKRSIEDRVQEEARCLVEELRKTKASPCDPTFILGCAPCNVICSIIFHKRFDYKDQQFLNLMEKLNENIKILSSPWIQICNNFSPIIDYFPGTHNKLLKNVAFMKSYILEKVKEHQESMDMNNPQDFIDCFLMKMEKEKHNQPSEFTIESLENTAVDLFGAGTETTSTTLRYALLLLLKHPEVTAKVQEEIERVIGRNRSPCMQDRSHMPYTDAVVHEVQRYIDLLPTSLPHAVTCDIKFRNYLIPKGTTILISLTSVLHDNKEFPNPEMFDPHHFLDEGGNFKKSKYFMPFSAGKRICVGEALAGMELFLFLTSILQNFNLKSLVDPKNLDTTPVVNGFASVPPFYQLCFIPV
Chain of Cytochrome P450 2D6 (P10635 whole entry): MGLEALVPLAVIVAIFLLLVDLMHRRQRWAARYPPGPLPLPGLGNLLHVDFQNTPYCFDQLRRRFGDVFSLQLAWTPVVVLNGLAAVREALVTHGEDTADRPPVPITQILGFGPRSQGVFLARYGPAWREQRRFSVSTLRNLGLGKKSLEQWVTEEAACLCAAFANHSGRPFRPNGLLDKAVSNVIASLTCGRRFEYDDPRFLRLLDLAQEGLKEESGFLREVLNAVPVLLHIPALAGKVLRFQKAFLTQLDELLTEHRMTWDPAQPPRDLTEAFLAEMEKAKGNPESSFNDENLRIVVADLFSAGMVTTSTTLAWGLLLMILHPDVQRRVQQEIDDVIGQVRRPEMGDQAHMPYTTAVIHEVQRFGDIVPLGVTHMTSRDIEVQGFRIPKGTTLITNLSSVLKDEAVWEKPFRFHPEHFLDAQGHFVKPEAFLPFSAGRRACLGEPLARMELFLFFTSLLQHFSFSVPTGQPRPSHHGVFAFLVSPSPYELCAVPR

Broadly, the inhibition is the percentage by which the read-out fell short of the control. Consider `COC(=O)N[C@H](C(=O)N1CCC[C@H]1c1ncc(-c2ccc(-c3ccc(-c4cnc([C@@H]5CCCN5C(=O)[C@@H](NC(=O)OC)C(C)C)[nH]4)cc3)cc2)[nH]1)C(C)C`, for which the inhibition result in data set [1] and in data set [2] was “Active” in each case.
In the case of `O=[N+]([O-])c1ccc2c(c1)Cc1ccccc1-2` [2-NITROFLUORENE], the “fold change (FC)” value in [3] is recorded as 10.2.
Regarding `COC(=O)N[C@@H](C(=O)N1CCC[C@H]1C(=O)Nc1ccc(-c2ccc(NC(=O)[C@@H]3CCCN3C(=O)[C@H](NC(=O)OC)c3ccccc3)cc2C(F)(F)F)c(C(F)(F)F)c1)c1ccccc1` (stereo in doubt; form 1), the result in data set [4] was Active.
What is called EC50 is the midpoint of the concentration-response curve. The term CC50 denotes the concentration at which the toxic effect on the cells reaches its halfway point. The IC50 is the concentration that gives 50% inhibition. For orientation: bioavailability means the share of a dose that reaches the circulation, judged against a reference dose that is usually intravenous. One may read the half-life as the time needed for the level to fall by half in the phase considered. `COC(=O)N[C@@H](C(=O)N1CCC[C@H]1C(=O)Nc1ccc2c(c1)C(F)(F)c1cc(NC(=O)[C@@H]3CCCN3C(=O)[C@H](NC(=O)OC)c3ccccc3)ccc1-2)c1ccccc1`: the EC50 in data set [5] was 0.976 µM; in data set [6], above 100 µM; in [7], 13.9 µM; in data set [11], 3 pM; in data set [13], above 100 µM; in data set [16] it was 0.059 nM. In [22], the half-maximal effective concentration (EC50) stood at 0.277 µM. The molecule also had a CC50 in data set [8] above 25 µM. Further, the IC50 in [9], in data set [14], in [17], in data set [23] and in data set [25] was above 100 µM throughout. This molecule came in with a bioavailability in [10] of 7.6%. The “fold change (FC)” value in [12] was 0.9; in data set [15], 1.1; in [18], 1.3; in data set [24] it was 0.9. Further, the inhibition entry in data set [1] and in data set [2] was “Active” each time. In addition, the half-life in [19] was 0.9 h; in data set [20], 1.68 h. 10 µM produced 39.1% inhibition in data set [21]. The remaining at 0.5 h, 1 µM in data set [26] was 92%.
